From PubChem
The list is not random: actives were taken first. Their share in the collection is about 4.8%.
APP 5'UTR act: activators of APP 5'UTR luciferase reporter, primary screen, SH-SY5Y cells; SH-SY5Y APP 5'UTR luciferase reporter, luminescence; zero percent = DMSO vehicle wells; activation, % at 2 µM; actives 1% (n = 190,000); AID 1276, 2008;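 active = activation above a set limit, based on mean plus 3 SD of controls, cut at about 140% in these data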
FLuc inhib CS: firefly luciferase enzyme inhibitors, primary screen, artefact control for luciferase-based inhibitor screens, biochemical, luminescence, ATPLite; Luciferin 4-monooxygenase (Photinus pyralis), P08659; 10 min; inhibition, % at 10 µM; actives 1.5% (n = 200,000); AID 1006, 2008;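 active = inhibition above about 50% when tested at 10 µM, limit read from the data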
Target sequence (P08659 whole entry, looked up): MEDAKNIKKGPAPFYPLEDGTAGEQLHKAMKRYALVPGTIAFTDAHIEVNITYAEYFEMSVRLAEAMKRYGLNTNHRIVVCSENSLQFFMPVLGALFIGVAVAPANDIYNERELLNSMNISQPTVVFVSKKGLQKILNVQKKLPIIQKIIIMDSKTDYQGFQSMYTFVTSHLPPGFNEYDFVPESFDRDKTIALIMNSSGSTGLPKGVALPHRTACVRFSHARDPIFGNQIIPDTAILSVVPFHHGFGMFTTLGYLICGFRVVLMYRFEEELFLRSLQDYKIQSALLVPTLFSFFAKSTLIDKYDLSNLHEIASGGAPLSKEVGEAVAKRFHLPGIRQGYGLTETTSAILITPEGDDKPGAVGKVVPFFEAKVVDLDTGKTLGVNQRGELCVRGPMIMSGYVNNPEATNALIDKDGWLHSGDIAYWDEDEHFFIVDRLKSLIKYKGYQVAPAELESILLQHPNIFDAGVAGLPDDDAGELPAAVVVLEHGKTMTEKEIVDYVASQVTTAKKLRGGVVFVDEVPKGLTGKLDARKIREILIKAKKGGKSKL
FLuc act counter: FLuc activators, initial screening, artefact control for FLuc-dependent activation tests, biochemical, ATPlite luminescence. ATPlite luciferase biochemical, 10 min; 0 = ATP-free wells, 1 = DMSO control. activation factor at 10 µM. 200,000 tested, under 10 active;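 active = luciferase activation factor, scaled between plate controls, of at least 2 with compound at 10 µM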
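Assay system: Luciferase/luciferin detection reagent, cell-free biochemical luciferase assay / Read-out: luciferase activation / Benchmarks: No-ATP low control, compound-free enzyme-plus-ATP high control / Medium: PBS buffer for ATP / Detection: luminescence measurement of luciferase light output / Schedule: 10 min at ambient temperature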
STAT1 act: STAT1 signaling activators, primary screen, cell-based, HTS, luciferase reporter. NIH 3T3 STAT1-luciferase reporter, IFN-gamma, luminescence; 100% = IFN-gamma alone, no compound. activation (% of control), % at 5.5 µM. actives 2.6% (n = 200,000). AID 932, 2007;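 active = activation above the screen-wide mean activation plus 3 SD, cut at about 130% in these data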
NF-kB neuron act: activators of NF-kB expression in neurons, primary screen, cell-based, HTS. human neuronal cells, NF-kB reporter expression; hits give high values. fold change at 12.5 µM. actives 1.6% (n = 190,000). AID 1239, 2008; in the data active = fold change above about 3.3
APP transl inh: inhibitors of APP translation via 5'UTR reporter, primary screen, APP 5'UTR luciferase, SH-SY5Y cells. actives 0.82% (n = 190,000). inhibition, % at 2 µM. SH-SY5Y APP 5'UTR-luciferase reporter, luminescence. AID 1285, 2008;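 active = inhibition above a set limit, derived from the sample mean plus 3 SD, cut at about 45% in these data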
A number is an active result.

Cc1ccc2nc(NNC(=O)c3ccc(S(=O)(=O)N4CCc5ccccc5C4)cc3)sc2c1 was read as APP 5'UTR act inactive, FLuc inhib CS inactive, FLuc act counter inactive, STAT1 act inactive, NF-kB neuron act inactive and APP transl inh 57.8.
Screening CN(C)c1ccc(N/C=C/C(=O)c2ccc(F)cc2)cc1 returned APP 5'UTR act inactive, FLuc inhib CS 58.0, FLuc act counter inactive, STAT1 act inactive, NF-kB neuron act 4.64 and APP transl inh inactive.
`C=CCSc1nn2c(=O)c3ccccc3nc2s1` gave APP 5'UTR act inactive, FLuc inhib CS inactive, FLuc act counter inactive, STAT1 act 134, NF-kB neuron act inactive and APP transl inh inactive.
For N/C(=N\OC(=O)C12CC3CC(CC(C3)C1)C2)c1ccccn1 the results were APP 5'UTR act inactive, FLuc inhib CS 66.0, FLuc act counter inactive, STAT1 act 142.4, NF-kB neuron act inactive and APP transl inh inactive.
CC(=O)NCc1ccc(C(=O)CCl)s1 was read as APP 5'UTR act inactive, FLuc inhib CS inactive, FLuc act counter inactive, STAT1 act inactive, NF-kB neuron act 4.03 and APP transl inh inactive.
For Oc1c(CN2CCCCC2)cc(Br)c2cccnc12 the results were APP 5'UTR act inactive, FLuc inhib CS inactive, FLuc act counter inactive, STAT1 act inactive, NF-kB neuron act inactive and APP transl inh 67.
Screening COc1cc(C(=O)Nc2ccc(C)cn2)c([N+](=O)[O-])cc1OC returned APP 5'UTR act inactive, FLuc inhib CS inactive, FLuc act counter inactive, STAT1 act inactive, NF-kB neuron act inactive and APP transl inh inactive.
`N#C/C(=C/c1cccs1)c1nc2ccccc2[nH]1` gave APP 5'UTR act inactive, FLuc inhib CS inactive, FLuc act counter inactive, STAT1 act 145, NF-kB neuron act inactive and APP transl inh inactive.
For CCc1cc(=O)oc2c(C)c(OCC(=O)N3CCCc4ccccc43)ccc12 the results were APP 5'UTR act inactive, FLuc inhib CS inactive, FLuc act counter inactive, STAT1 act inactive, NF-kB neuron act inactive and APP transl inh inactive.
Screening O=C(CSc1n[nH]c(-c2ccccc2Cl)n1)NCc1cccc(C(=O)O)c1 returned APP 5'UTR act inactive, FLuc inhib CS inactive, FLuc act counter inactive, STAT1 act inactive, NF-kB neuron act inactive and APP transl inh inactive.
`Cc1ccc2c(c1)sc[n+]2Cc1ccccc1` gave APP 5'UTR act inactive, FLuc inhib CS inactive, FLuc act counter inactive, STAT1 act 135, NF-kB neuron act inactive and APP transl inh inactive.
Screening CC(C)c1nnc(NC(=O)C2CCN(S(=O)(=O)c3ccc(-n4cnnn4)cc3)CC2)s1 returned APP 5'UTR act inactive, FLuc inhib CS inactive, FLuc act counter inactive, STAT1 act inactive, NF-kB neuron act inactive and APP transl inh inactive.
Screening O=C(O)CSc1cc(C(=O)c2ccccc2O)cn2c(=O)c3c(-c4ccccc4)csc3nc12 returned APP 5'UTR act inactive, FLuc inhib CS inactive, FLuc act counter inactive, STAT1 act inactive, NF-kB neuron act inactive and APP transl inh inactive.
CCC(c1nnnn1CS(=O)(=O)c1ccc(C)cc1)N1CCN(c2nc3ccccc3s2)CC1 (stereo not given) was read as APP 5'UTR act inactive, FLuc inhib CS inactive, FLuc act counter inactive, STAT1 act inactive, NF-kB neuron act inactive and APP transl inh inactive.
C/C(=N\NC(=O)c1ccccn1)C12CC3CC(CC(C3)C1)C2 was read as APP 5'UTR act inactive, FLuc inhib CS inactive, FLuc act counter inactive, STAT1 act 149.9, NF-kB neuron act inactive and APP transl inh inactive.
For O=c1cc(-c2cccc(F)c2)[nH]c2ccccc12 the results were APP 5'UTR act inactive, FLuc inhib CS inactive, FLuc act counter inactive, STAT1 act inactive, NF-kB neuron act inactive and APP transl inh 94.
S=c1[nH]nc(-c2ccccn2)n1/N=C/c1ccc(Br)s1 was read as APP 5'UTR act inactive, FLuc inhib CS inactive, FLuc act counter inactive, STAT1 act inactive, NF-kB neuron act inactive and APP transl inh inactive.
`Cn1c(=O)c(C(=O)CN2CC(=O)Nc3ccccc32)c(N)n(Cc2ccccc2)c1=O` gave APP 5'UTR act inactive, FLuc inhib CS inactive, FLuc act counter inactive, STAT1 act inactive, NF-kB neuron act inactive and APP transl inh inactive.
`O=C(CCS(=O)(=O)c1cccs1)NC1CCCCCC1` gave APP 5'UTR act inactive, FLuc inhib CS inactive, FLuc act counter inactive, STAT1 act 130, NF-kB neuron act inactive and APP transl inh inactive.
CCOC(=O)c1ccc(COc2ccc(C(C)C)cc2)o1 was read as APP 5'UTR act inactive, FLuc inhib CS inactive, FLuc act counter inactive, STAT1 act inactive, NF-kB neuron act inactive and APP transl inh inactive.
`CCCc1noc(-c2cccc([N+](=O)[O-])c2)n1` gave APP 5'UTR act inactive, FLuc inhib CS inactive, FLuc act counter inactive, STAT1 act inactive, NF-kB neuron act inactive and APP transl inh inactive.
For O=c1c2ccccc2nnn1COc1cccc2ccccc12 the results were APP 5'UTR act inactive, FLuc inhib CS inactive, FLuc act counter inactive, STAT1 act 130, NF-kB neuron act inactive and APP transl inh inactive.
`C/C(=N\NC(=O)c1cc(-c2cccnc2)nc2ccccc12)c1ccc(O)cc1O` gave APP 5'UTR act inactive, FLuc inhib CS inactive, FLuc act counter inactive, STAT1 act inactive, NF-kB neuron act inactive and APP transl inh 65.6.
For O=C(Nc1ccc(NC(=S)NC(=O)c2cccs2)cc1)c1ccco1 the results were APP 5'UTR act inactive, FLuc inhib CS inactive, FLuc act counter inactive, STAT1 act inactive, NF-kB neuron act inactive and APP transl inh inactive.
For CCn1c2ccccc2c2cc(Nc3cc(C)nc4ncnn34)ccc21 the results were APP 5'UTR act inactive, FLuc inhib CS inactive, FLuc act counter inactive, STAT1 act inactive, NF-kB neuron act 4.36 and APP transl inh 95.9.
`O=C(C1CCN(S(=O)(=O)c2ccc(F)cc2)CC1)N1CC=C(c2ccccc2)CC1` gave APP 5'UTR act inactive, FLuc inhib CS inactive, FLuc act counter inactive, STAT1 act inactive, NF-kB neuron act inactive and APP transl inh inactive.
For c1ccc(-c2noc(C3CCCCC3)n2)nc1 the results were APP 5'UTR act inactive, FLuc inhib CS inactive, FLuc act counter inactive, STAT1 act 130.8, NF-kB neuron act inactive and APP transl inh inactive.
For O=S(=O)(Nc1ccc(O)c(Sc2nc3ccccc3s2)c1)c1ccc(Cl)cc1 the results were APP 5'UTR act inactive, FLuc inhib CS inactive, FLuc act counter inactive, STAT1 act inactive, NF-kB neuron act inactive and APP transl inh inactive.
For CC(C)(C)OC(=O)NCCCC[C@H](NC(=O)c1nc[nH]c1C(=O)NC(c1ccccc1)c1ccccc1)C(=O)OC(C)(C)C the results were APP 5'UTR act inactive, FLuc inhib CS inactive, FLuc act counter inactive, STAT1 act inactive, NF-kB neuron act inactive and APP transl inh inactive.
